Measured values taken from ChEMBL document CHEMBL1212899, “Strategies for recognition of stem-loop RNA structures by synthetic ligands: application to the HIV-1 frameshift stimulatory sequence” (J Med Chem, 2010).

Experiments:
Nucleic Acid [1] = experiment: Binding affinity to HIV1 frameshift-stimulating RNA by fluorescence titration in presence of yeast tRNA; format: nucleic-acid assay, Human immunodeficiency virus 1
How it was run: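 Cy3-labelled HIV-1 FSS RNA was premixed with yeast total tRNA competitor (8 or 16 μM) in 1X PBS pH 7.2 with MgCl2, then titrated with compound. Fluorescence was read at 564.1 nm after at least 10 min equilibration per addition. Dilution-corrected ΔFU was fit to a 1-site ligand-depletion model for KD.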

Nucleic Acid [2] = experiment: Binding affinity to HIV1 frameshift-stimulating RNA by fluorescence titration; format: nucleic-acid assay, Human immunodeficiency virus 1
How it was run: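 5′-Cy3-labelled HIV-1 FSS RNA (400 or 500 nM) in 1X PBS pH 7.2 was heated to 65 °C for 4 min, then MgCl2 was added. Compound was titrated in over 100 nM–10 μM, with at least 10 min equilibration per step. Cy3 emission at 564.1 nm was dilution-corrected, and ΔFU was fit to a 1:1 model with ligand depletion to give KD. At least 2 titrations were run.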

[3] = Dissociation constant Kd of the compound; format: physicochemical
[4] = Cytotoxicity against human fibroblast up to 10 uM; format: cell-based; details: in the assay text read “up to 1 mM” for “up to 10 uM”
How it was run: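 Human fibroblasts were grown in DMEM with 5% FBS at 37 °C and 5% CO2, seeded at 3.2 × 10^4 cells/well, and grown 48 h to about 80% confluence. Cells were exposed to compound in DMEM for 24 h, with mitomycin C as control. MTT was added for 4 h, formazan was dissolved in isopropanol, and absorbance was read at 600 nm.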

Row | Kd (Nucleic Acid [1]; read-out: Kd) | Kd (Nucleic Acid [2]; read-out: Kd) | Kd [3] | SMILES | other results
1 | 0.2 µM | 0.35 µM | 7.88 µM | CCc1nc2ccccc2cc1C(=O)N[C@@H](CSSC[C@H](NC(=O)c1cc2ccccc2nc1CC)C(=O)N1CCC[C@H]1C(=O)N[C@@H](Cc1ccccc1)C(=O)NCCCN)C(=O)N1CCC[C@H]1C(=O)N[C@@H](Cc1ccccc1)C(=O)NCCCN | –
2 | – | 0.47 µM | – | C=CC[C@H](NC(=O)c1cc2ccccc2nc1CC)C(=O)N1CCC[C@H]1C(=O)N[C@@H](Cc1ccccc1)C(=O)NCCCN | Kd (Nucleic Acid [1]): Not Active
3 | 0.39 µM | 0.33 µM | 11.2 µM | CCc1nc2ccccc2cc1C(=O)N[C@@H](C/C=C/C[C@H](NC(=O)c1cc2ccccc2nc1CC)C(=O)N1CCC[C@H]1C(=O)N[C@@H](Cc1ccccc1)C(=O)NCCCN)C(=O)N1CCC[C@H]1C(=O)N[C@@H](Cc1ccccc1)C(=O)NCCCN | –
4 | 0.26 µM | 0.18 µM | 4.66 µM | CCc1nc2ccccc2cc1C(=O)N[C@@H](C/C=C\C[C@H](NC(=O)c1cc2ccccc2nc1CC)C(=O)N1CCC[C@H]1C(=O)N[C@@H](Cc1ccccc1)C(=O)NCCCN)C(=O)N1CCC[C@H]1C(=O)N[C@@H](Cc1ccccc1)C(=O)NCCCN | Activity [4]: Non-toxic
5 | 1.41 µM | 1.27 µM | 12.3 µM | CCc1nc2ccccc2cc1C(=O)N[C@@H](CCCC[C@H](NC(=O)c1cc2ccccc2nc1CC)C(=O)N1CCC[C@H]1C(=O)N[C@@H](Cc1ccccc1)C(=O)NCCCN)C(=O)N1CCC[C@H]1C(=O)N[C@@H](Cc1ccccc1)C(=O)NCCCN | –
6 | – | 0.43 µM | – | Cc1nc2ccccc2cc1C(=O)N[C@@H](CSSC[C@H](NC(=O)c1cc2ccccc2nc1C)C(=O)N1CCC[C@H]1C(=O)N[C@@H](Cc1ccccc1)C(=O)NCCCN)C(=O)N1CCC[C@H]1C(=O)N[C@@H](Cc1ccccc1)C(=O)NCCCN | –
7 | – | 0.65 µM | – | NCCCNC(=O)[C@H](Cc1ccccc1)NC(=O)[C@@H]1CCCN1C(=O)[C@H](CSSC[C@H](NC(=O)c1cnc2ccccc2c1)C(=O)N1CCC[C@H]1C(=O)N[C@@H](Cc1ccccc1)C(=O)NCCCN)NC(=O)c1cnc2ccccc2c1 | –
8 | – | – | – | NCCCNC(=O)[C@H](Cc1ccccc1)NC(=O)[C@@H]1CCCN1C(=O)[C@@H](N)CSSC[C@H](N)C(=O)N1CCC[C@H]1C(=O)N[C@@H](Cc1ccccc1)C(=O)NCCCN | Kd (Nucleic Acid [2]): Not Active
9 | – | 1.42 µM | – | CCc1nc2cc3c(cc2cc1C(=O)N[C@@H](CSSC[C@H](NC(=O)c1cc2cc4c(cc2nc1CC)OCO4)C(=O)N1CCC[C@H]1C(=O)N[C@@H](Cc1ccccc1)C(=O)NCCCN)C(=O)N1CCC[C@H]1C(=O)N[C@@H](Cc1ccccc1)C(=O)NCCCN)OCO3 | –
10 | – | 0.23 µM | – | NCCCNC(=O)[C@H](Cc1ccccc1)NC(=O)[C@@H]1CCCN1C(=O)[C@H](CSSC[C@H](NC(=O)c1ccc2c(c1)C(=O)c1ccccc1C2=O)C(=O)N1CCC[C@H]1C(=O)N[C@@H](Cc1ccccc1)C(=O)NCCCN)NC(=O)c1ccc2c(c1)C(=O)c1ccccc1C2=O | –

Row | SMILES | Kd (Nucleic Acid [1]; read-out: Kd) | Kd (Nucleic Acid [2]; read-out: Kd) | Kd [3] | other results
11 | CCc1nc2ccccc2cc1C(=O)O | – | 0.29 µM | – | Kd (Nucleic Acid [1]): Not Active
12 | NC[C@@H]1O[C@H](O[C@H]2[C@@H](O)[C@H](O[C@@H]3[C@@H](O)[C@H](N)C[C@H](N)[C@H]3O[C@H]3O[C@H](CN)[C@@H](O)[C@H](O)[C@H]3N)O[C@@H]2CO)[C@H](N)[C@@H](O)[C@@H]1O [FRAMYCETIN] | – | – | 2.6 µM | –
